ChEMBL document CHEMBL1127435 (J Med Chem, 1994)
Several values for one entry are separate records, joined by “and”; a condition that tells them apart may be missing. Equal values may be shown once.

Legend:
[1] = biological target: T1, 5-hydroxytryptamine receptor 2A (Rattus norvegicus, UniProt P14842); experiment: Affinity was evaluated as inhibition constant for serotonin 5-hydroxytryptamine 2A receptor
[2] = biological target: T2, 5-hydroxytryptamine receptor 2C (Rattus norvegicus, UniProt P08909); experiment: Affinity was evaluated as inhibition constant for serotonin 5-hydroxytryptamine 2C receptor
T2 sequence (P08909 whole entry): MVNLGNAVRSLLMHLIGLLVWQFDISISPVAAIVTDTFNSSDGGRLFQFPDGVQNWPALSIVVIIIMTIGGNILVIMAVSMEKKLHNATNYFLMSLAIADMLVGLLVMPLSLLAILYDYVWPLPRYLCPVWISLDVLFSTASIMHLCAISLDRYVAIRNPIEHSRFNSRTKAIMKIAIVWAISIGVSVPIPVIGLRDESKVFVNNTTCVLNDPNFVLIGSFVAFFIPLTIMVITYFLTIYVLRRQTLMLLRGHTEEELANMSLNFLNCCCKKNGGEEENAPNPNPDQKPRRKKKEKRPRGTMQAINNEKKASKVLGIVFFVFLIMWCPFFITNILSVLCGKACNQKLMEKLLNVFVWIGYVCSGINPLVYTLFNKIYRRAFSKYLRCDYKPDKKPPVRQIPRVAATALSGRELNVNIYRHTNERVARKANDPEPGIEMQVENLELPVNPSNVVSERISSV

D(2) dopamine receptor [3] = biological target: T3, D(2) dopamine receptor (Homo sapiens, UniProt P14416); experiment: Affinity was evaluated as inhibition constant for dopamine D-2 receptor
D(4) dopamine receptor [4] = biological target: T4, D(4) dopamine receptor (Homo sapiens, UniProt P21917); experiment: Affinity was evaluated as inhibition constant for dopamine D-4 receptor
T4 sequence (P21917 whole entry): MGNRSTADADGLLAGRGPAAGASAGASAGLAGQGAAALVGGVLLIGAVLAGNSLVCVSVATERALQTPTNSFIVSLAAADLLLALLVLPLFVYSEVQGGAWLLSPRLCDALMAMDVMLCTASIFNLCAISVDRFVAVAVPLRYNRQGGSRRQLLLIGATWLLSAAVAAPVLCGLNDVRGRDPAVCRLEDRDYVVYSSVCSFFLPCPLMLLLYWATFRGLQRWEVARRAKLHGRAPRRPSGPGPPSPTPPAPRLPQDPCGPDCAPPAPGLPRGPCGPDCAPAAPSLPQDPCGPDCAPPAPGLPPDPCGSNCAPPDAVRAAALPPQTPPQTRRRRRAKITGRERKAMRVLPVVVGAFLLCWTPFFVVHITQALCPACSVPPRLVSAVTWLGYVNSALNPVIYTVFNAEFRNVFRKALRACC

[5] = Ratio between Ki values of D2 and S-2A receptors
[6] = biological target: T1, 5-hydroxytryptamine receptor 2A; experiment: Affinity was evaluated by inhibition of [125I]LSD binding to NIH 3T3 cells transfected with cloned rat 5-hydroxytryptamine 2A receptor; type: cell-based, NIH3T3
Outline: (§1)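 Membranes from confluent GF-6 and P0 cell monolayers, homogenized in ice-cold 0.32 M sucrose, spun at 44 000g, stored at -80°C in 50 mM Tris-HCl pH 7.6. Triplicate tubes held 5 nM [125I]LSD (stock), test compound at 10^-9 to 10^-5 M final and 1–5 μg protein. Nonspecific binding was defined with 10 μM mesulergine.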

[7] = biological target: T2, 5-hydroxytryptamine receptor 2C; experiment: Affinity was evaluated by inhibition of [125I]LSD binding to NIH 3T3 cells transfected with cloned rat 5-hydroxytryptamine 2C receptor; type: cell-based, NIH3T3; outline: as §1
[8] = biological target: T5, Serotonin 3 (5-HT3) receptor (Rattus norvegicus, UniProt P35563+Q9JJ16); experiment: Affinity was evaluated by inhibition of [3H]GR-65630 binding to NG108-15 cell transfected with cloned rat 5-hydroxytryptamine 3 receptor; type: cell-based
T5 sequence (P35563 whole entry): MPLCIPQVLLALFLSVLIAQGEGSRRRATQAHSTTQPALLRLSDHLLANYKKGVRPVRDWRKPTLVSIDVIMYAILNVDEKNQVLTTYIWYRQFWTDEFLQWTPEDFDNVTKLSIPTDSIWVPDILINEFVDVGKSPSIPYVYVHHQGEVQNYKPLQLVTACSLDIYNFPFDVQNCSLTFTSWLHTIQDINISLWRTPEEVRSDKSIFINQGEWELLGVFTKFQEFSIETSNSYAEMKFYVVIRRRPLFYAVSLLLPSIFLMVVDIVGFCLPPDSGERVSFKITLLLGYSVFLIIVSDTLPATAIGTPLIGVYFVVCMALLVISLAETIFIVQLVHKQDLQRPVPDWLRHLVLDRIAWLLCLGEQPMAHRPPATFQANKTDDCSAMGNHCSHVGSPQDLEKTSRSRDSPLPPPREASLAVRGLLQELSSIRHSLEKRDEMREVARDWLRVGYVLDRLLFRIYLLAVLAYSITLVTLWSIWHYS
T5 sequence (Q9JJ16 whole entry): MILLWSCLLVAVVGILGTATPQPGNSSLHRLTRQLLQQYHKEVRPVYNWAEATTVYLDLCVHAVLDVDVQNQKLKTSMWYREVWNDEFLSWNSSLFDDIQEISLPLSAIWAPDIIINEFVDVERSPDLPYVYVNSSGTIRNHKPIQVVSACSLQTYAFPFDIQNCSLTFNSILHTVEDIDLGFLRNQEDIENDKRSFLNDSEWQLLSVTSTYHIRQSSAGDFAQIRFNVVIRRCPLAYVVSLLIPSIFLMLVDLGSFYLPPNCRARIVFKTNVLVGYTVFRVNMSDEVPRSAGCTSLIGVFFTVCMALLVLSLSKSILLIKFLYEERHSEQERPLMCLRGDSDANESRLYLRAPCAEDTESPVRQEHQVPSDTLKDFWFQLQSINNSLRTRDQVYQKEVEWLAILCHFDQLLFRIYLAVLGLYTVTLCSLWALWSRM

D(1A) dopamine receptor = D(1A) dopamine receptor (Rattus norvegicus, UniProt P18901); experiment: Affinity was evaluated as inhibition constant for dopamine receptor D1 using [3H]-SCH- 23390 as radioligand
D(4) dopamine receptor [9] = biological target: T4, D(4) dopamine receptor; experiment: Affinity was evaluated by inhibition of [3H]-spiperone binding to COS cells transfected with human dopamine D-4 receptor; type: cell-based
Outline: (§2)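 Membranes from COS-7 cells transfected with human D-4 or D-2(long) receptor; [3H]spiperone binding inhibited in presence of sodium chloride. Ki averaged from two experiments.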

D(2) dopamine receptor [10] = biological target: T3, D(2) dopamine receptor; experiment: Affinity was evaluated by inhibition of [3H]spiperone binding to COS cells transfected with human dopamine D-2(long) receptor; type: cell-based; outline: as §2
[11] = Ratio between Ki values of D2 and S-3 receptors
[12] = biological target: T5, Serotonin 3 (5-HT3) receptor; experiment: Affinity was evaluated as inhibition constant for serotonin 5-hydroxytryptamine 3 receptor; type: protein-complex assay

T3 sequence (P14416 whole entry): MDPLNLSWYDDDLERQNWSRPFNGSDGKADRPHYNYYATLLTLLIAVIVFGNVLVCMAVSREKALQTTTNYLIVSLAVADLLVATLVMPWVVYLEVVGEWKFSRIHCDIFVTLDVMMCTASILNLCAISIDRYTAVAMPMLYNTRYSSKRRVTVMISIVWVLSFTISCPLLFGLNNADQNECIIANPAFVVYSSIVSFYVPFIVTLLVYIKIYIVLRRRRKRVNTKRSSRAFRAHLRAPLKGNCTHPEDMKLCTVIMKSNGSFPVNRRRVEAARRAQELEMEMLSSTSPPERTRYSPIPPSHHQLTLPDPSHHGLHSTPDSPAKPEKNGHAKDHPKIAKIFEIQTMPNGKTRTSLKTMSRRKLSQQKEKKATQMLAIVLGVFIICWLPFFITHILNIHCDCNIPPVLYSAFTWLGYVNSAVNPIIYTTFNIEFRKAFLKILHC
T1 sequence (P14842 whole entry): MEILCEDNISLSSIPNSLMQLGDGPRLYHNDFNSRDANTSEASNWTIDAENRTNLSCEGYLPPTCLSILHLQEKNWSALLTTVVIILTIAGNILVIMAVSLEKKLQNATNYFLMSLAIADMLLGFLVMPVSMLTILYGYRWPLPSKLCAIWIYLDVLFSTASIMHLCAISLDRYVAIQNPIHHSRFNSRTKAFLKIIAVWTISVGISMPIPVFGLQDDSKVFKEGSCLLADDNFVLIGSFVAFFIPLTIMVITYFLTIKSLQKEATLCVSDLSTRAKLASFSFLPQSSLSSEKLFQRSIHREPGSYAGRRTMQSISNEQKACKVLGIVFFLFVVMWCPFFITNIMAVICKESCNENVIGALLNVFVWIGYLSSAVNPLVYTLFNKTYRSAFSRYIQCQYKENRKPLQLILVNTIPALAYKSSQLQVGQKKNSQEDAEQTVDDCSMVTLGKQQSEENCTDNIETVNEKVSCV
Chain of D(1A) dopamine receptor (P18901 whole entry): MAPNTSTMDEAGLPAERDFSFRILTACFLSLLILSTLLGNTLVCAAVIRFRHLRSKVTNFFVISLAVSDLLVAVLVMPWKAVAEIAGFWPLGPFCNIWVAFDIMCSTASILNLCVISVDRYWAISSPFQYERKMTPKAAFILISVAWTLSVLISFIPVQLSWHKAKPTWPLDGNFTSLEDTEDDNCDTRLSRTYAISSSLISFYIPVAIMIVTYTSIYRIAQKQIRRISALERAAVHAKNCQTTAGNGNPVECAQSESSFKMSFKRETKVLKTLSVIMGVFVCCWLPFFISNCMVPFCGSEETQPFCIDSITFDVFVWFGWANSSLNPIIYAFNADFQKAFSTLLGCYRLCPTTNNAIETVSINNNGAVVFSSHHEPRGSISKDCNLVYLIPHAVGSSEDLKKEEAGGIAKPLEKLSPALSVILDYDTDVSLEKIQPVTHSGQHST

| Ki [1] | Ki [2] | Ki (D(2) dopamine receptor [3]) | Ki (D(4) dopamine receptor [4]) [µM] | Ratio [5] | Ki [6] [µM] | Ki [7] [µM] | Ki [8] [µM] | Ki (D(1A) dopamine receptor) [µM] | Ki (D(4) dopamine receptor [9]) [µM] | Ki (D(2) dopamine receptor [10]) [µM] | Ratio [11] | Ki [12] [µM] | Compound |
| --- | --- | --- | --- | --- | --- | --- | --- | --- | --- | --- | --- | --- | --- |
| 0.072 µM | 0.089 µM | 0.68 µM | 0.32 | 9.4 | – | – | – | – | – | – | – | – | CC1c2ccccc2C=C(C2=CCN(C)CC2)c2ccccc21 (racemic) |
| – | – | – | – | 1.2 | 0.25 | 0.39 | 0.081 | 0.12 | 2.7 | 0.29 | 3.6 | – | CC(C)=C1c2ccccc2C=C(N2CCN(C)CC2)c2ccccc21 |
| 0.03 µM | 0.035 µM | 0.25 µM | 0.33 | 8.3 | – | – | – | – | – | – | – | – | C=C1c2ccccc2C=C(C2=CCN(C)CC2)c2ccccc21 |
| 2.2 µM and 0.83 µM and 1.2 µM | 3.3 µM and 0.83 µM and 1.5 µM | 0.52 µM and 0.79 µM and 0.57 µM | – | – | – | – | – | – | – | – | – | – | CC(C)=C1c2ccccc2C=C(C2=CCN(C)CC2)c2ccccc21 |
| – | – | – | – | 3 | 0.003 | 0.006 | 0.057 | – | 0.0009 | 0.0087 | 0.15 | – | CN1CCN(C2=Cc3cc(Cl)ccc3Oc3ccccc32)CC1 |
| – | – | – | – | 5.2 | 0.011 | 0.018 | 0.031 | 0.0047 | 0.047 | 0.057 | 1.8 | – | C=C1c2ccccc2C=C(N2CCN(C)CC2)c2ccccc21 |
| – | – | – | – | 5 | 0.004 | 0.006 | 0.041 | – | 0.002 | 0.021 | 0.51 | – | CN1CCN(C2=Cc3ccccc3Oc3ccccc32)CC1 |
| – | – | – | – | – | 0.047 | 0.036 | – | 0.016 | 0.012 | – | – | – | CC1c2ccccc2C=C(N2CCN(C)CC2)c2ccccc21 (stereo not given) |
| – | – | – | – | – | – | – | – | – | 0.0049 | – | – | – | CN1CCN(C2=Nc3ccccc3Oc3ccc(Cl)cc32)CC1 [LOXAPINE] |
| 0.074 µM | 0.07 µM | 0.64 µM | 0.19 | 8.6 | – | – | – | – | – | – | – | – | C[C@@H]1c2ccccc2C=C(C2=CCN(C)CC2)c2ccccc21 |
| – | – | – | – | – | 0.011 | 0.019 | 0.039 | – | 0.023 | – | – | – | CN1CCN(C2=Nc3cc(Cl)ccc3Oc3ccccc32)CC1 [ISOLOXAPINE] |
| – | – | – | – | 7.4 | 0.098 | 0.11 | 0.035 | 0.068 | 0.3 | 0.73 | 21 | – | C/C=C1/c2ccccc2C=C(N2CCN(C)CC2)c2ccccc21 |
| 0.003 µM | 0.003 µM | 0.56 µM | 2.7 | 200 | – | – | – | – | – | – | 14 | 0.041 | CN1CCC(C2=Cc3cc(Cl)ccc3Cc3ccccc32)CC1 |
| – | – | – | – | – | 0.003 | 0.007 | 0.12 | – | 2.9 | – | – | – | CN1CCN(C2=Cc3cc(Cl)ccc3Cc3ccccc32)CC1 |
| – | – | – | – | 3 | 0.23 | 0.37 | 0.1 | 0.098 | 0.93 | 0.69 | 6.9 | – | CC(C)=C1c2ccc(Cl)cc2C=C(N2CCN(C)CC2)c2ccccc21 |
| – | – | – | 0.016 | – | – | – | – | 0.014 | – | – | – | 0.022 | CN1CCN(C2=Nc3ccccc3Nc3ccc(Cl)cc32)CC1 [ISOCLOZAPINE] |
| – | – | – | – | – | 0.002 | 0.006 | 0.049 | – | – | – | – | – | CN1CCN(C2=Cc3ccccc3Cc3ccc(Cl)cc32)CC1 |
| 0.2 µM | 0.25 µM | 0.73 µM | 0.4 | 3.7 | – | – | – | – | – | – | – | – | C[C@H]1c2ccccc2C=C(C2=CCN(C)CC2)c2ccccc21 |
| – | – | – | – | 0.8 | 0.003 | 0.003 | 0.084 | – | 0.00054 | 0.0025 | 0.03 | – | CN1CCN(C2=Cc3ccccc3Oc3ccc(Cl)cc32)CC1 |
| – | 0.084 µM | 2.5 µM | 0.42 | – | – | – | – | 0.2 | – | – | – | – | CN1CCN(C2=Nc3ccccc3Nc3ccccc32)CC1 |
| 0.14 µM | 0.074 µM | 1.1 µM | 0.12 | 7.9 | – | – | – | – | – | – | 28 | 0.04 | CN1CCN(C2=Nc3cc(Cl)ccc3N(C)c3ccccc32)CC1 |

| Compound | Ki [1] | Ki [2] | Ki (D(2) dopamine receptor [3]) | Ki (D(4) dopamine receptor [4]) [µM] | Ratio [5] | Ki [6] [µM] | Ki [7] [µM] | Ki [8] [µM] | Ki (D(1A) dopamine receptor) [µM] | Ki (D(4) dopamine receptor [9]) [µM] | Ki (D(2) dopamine receptor [10]) [µM] | Ratio [11] | Ki [12] [µM] |
| --- | --- | --- | --- | --- | --- | --- | --- | --- | --- | --- | --- | --- | --- |
| CC1CCN(C2=Cc3cc(Cl)ccc3Cc3ccccc32)CC1 | > 1 µM | > 1 µM | 1.4 µM | 1 | < 1 | – | – | – | – | – | – | < 1 | > 1 |
